The target in assay [1] is Opioid receptor (Rattus norvegicus, UniProt P33533+P34975+P33535). Put plainly: The compound was tested for binding affinity against opioid receptor in rat brain membranes, using [3H]dihydromorphine as the radioligand. In kind it is cell membranes. Summed up: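 Rat forebrain was homogenised in ice-cold 0.05 M Tris-HCl pH 7.4 and washed twice by centrifugation at 4 °C. It was preincubated 10 min at 37 °C, washed again and resuspended at 10 mg/mL. Triplicate tubes held 1 nM [3H]dihydromorphine and at least seven drug concentrations, incubated 40 min at room temperature, then vacuum-filtered. Nonspecific binding was set with 10⁻⁶ M naloxone. Values are mean ± SEM of three experiments.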

Assay [2] deals with Opioid receptor (Mus musculus, UniProt P42866+P32300+P33534). The assay can be described thus: Compound was tested for agonist activity against opioid receptor in mouse vas deferens preparation. In kind it is functional.
The test system of assay [3] is Opioid receptors; mu/kappa/delta. Put plainly: Compound was tested for irreversible antagonist activity against opioid receptor in mouse vas deferens expressed as IC50 of DADLE divided by the compound. The format is functional, tissue-based. In outline: (§1)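 Mouse vas deferens incubated 30 min with 200 nM test ligand, then washed thoroughly (20 times). Morphine and DADLE dose-response curves were rerun in the same tissue. Ratio = agonist IC50 after treatment / control IC50 in that tissue. Where the standard agonist gave under 65% response after treatment, an IC20 was estimated from the plotted dose-response curve. Means of three determinations unless otherwise noted.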

Assay [4] has the same test system. Put plainly: Compound was tested for agonist potency against opioid receptor in guinea pig ileal longitudinal muscle expressed as IC50 of morphine divided by the compound. In kind it is functional.
For assay [5] the test system is unchanged. The assay can be described thus: Compound was tested for irreversible antagonist activity against opioid receptor in mouse vas deferens at a concentration of 20 nM expressed as IC50 of morphine divided by the compound. The format is functional.
For assay [6], the target named is T1, Opioid receptors; mu/kappa/delta (Homo sapiens) (UniProt P41145+P41143+P35372). Put plainly: Compound was tested for irreversible antagonist activity against opioid receptor in mouse vas deferens expressed as IC50 of morphine divided by the compound. The format is functional, tissue-based. In outline:
as §1

For assay [7], the target named is T2, Opioid receptor (Mus musculus) (UniProt P42866+P32300+P33534). The assay can be described thus: Compound was tested for agonist activity against opioid receptor in mouse vas deferens preparation at concentration of 1E-7 M. The format is functional.
T2 sequence (P32300 whole entry, looked up): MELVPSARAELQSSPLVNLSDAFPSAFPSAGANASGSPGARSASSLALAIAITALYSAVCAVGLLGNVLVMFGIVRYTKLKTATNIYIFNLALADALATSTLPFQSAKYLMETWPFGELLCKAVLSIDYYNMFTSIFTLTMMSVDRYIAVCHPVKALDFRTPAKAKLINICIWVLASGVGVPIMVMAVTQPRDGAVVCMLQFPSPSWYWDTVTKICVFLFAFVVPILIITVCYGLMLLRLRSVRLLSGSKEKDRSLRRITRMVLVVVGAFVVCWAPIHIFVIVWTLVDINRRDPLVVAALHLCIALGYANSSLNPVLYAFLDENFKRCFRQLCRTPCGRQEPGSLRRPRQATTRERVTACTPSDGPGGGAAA
T2 sequence (P33534 whole entry, looked up): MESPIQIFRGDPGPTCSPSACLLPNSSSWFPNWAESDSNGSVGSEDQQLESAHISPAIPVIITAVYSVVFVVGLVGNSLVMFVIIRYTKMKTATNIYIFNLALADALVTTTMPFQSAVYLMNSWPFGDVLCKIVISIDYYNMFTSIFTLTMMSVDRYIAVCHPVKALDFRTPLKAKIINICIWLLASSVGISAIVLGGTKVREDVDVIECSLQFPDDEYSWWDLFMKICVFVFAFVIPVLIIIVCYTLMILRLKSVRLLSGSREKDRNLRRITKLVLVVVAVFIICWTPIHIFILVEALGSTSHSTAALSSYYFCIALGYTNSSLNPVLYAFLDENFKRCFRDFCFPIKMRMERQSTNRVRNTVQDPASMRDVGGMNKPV
T2 sequence (P42866 whole entry, looked up): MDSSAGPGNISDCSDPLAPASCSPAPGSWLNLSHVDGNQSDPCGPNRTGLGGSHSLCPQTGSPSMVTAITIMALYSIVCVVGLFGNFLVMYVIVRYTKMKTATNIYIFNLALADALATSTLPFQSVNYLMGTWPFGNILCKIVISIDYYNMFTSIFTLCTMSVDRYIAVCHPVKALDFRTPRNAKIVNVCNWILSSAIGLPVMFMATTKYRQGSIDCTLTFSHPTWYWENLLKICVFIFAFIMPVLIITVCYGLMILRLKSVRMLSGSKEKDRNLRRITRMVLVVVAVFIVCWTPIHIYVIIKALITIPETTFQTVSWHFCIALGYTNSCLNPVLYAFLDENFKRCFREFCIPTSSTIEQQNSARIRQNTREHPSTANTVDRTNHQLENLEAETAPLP
Assay [8] has as its target T2, Opioid receptor (Mus musculus). The assay can be described thus: Compound was tested for irreversible antagonist activity against opioid receptor in mouse vas deferens expressed as IC20 of morphine divided by the compound. In kind it is functional, tissue-based. Summed up: as §1
Assay [9] addresses T1, Opioid receptors; mu/kappa/delta (Homo sapiens). The assay can be described thus: Compound was tested for irreversible antagonist activity against opioid receptor in mouse vas deferens at a concentration of 100 nM, expressed as IC50 of morphine divided by the compound. In kind it is functional.
For assay [10] the target is unchanged. Put plainly: Compound was tested for irreversible antagonist activity against opioid receptor in mouse vas deferens, expressed as IC50 of morphine divided by the compound. The format is functional. Summed up:
(§2)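 Mouse vas deferens tissue incubated 30 min with test ligand at 200 nM, then washed thoroughly (20 times). Standard agonist (morphine or DADLE) IC50 redetermined and divided by control IC50 from the same tissue (treated/control ratio). Where the agonist gave under 65% response after treatment, an IC20 was estimated from the plotted dose-response curve. Means of three determinations unless otherwise noted.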

Assay [11] shares this target. The assay can be described thus: Compound was tested for irreversible antagonist activity against opioid receptor in mouse vas deferens at a concentration of 20 nM, expressed as IC50 of nalorphine divided by the compound. The format is functional.
The target is the same in assay [12]. The assay can be described thus: Compound was tested for irreversible antagonist activity against opioid receptor in mouse vas deferens, expressed as IC50 of DADLE divided by compound. In kind it is functional. In outline: as §2
Assay [13] has the same target. Put plainly: Compound was tested for irreversible antagonist activity against opioid receptor in mouse vas deferens at a concentration of 20 nM, expressed as IC50 of morphine divided by the compound. The format is functional.
The species named for assay [14] is Mus musculus. Put plainly: Compound was tested for partial agonism in presence of morphine at conc. of 3 e-5. In kind it is functional.
Assay [15] addresses Opioid receptors; mu and delta (Mus musculus) (UniProt P42866+P32300). The assay can be described thus: Irreversible antagonist activity against opioid receptor in mouse vas deferens at 200 nM relative to IC50 of nalorphine. In kind it is functional, tissue-based.
Assay [16] addresses T1, Opioid receptors; mu/kappa/delta (Homo sapiens). Put plainly: Compound was tested for irreversible antagonist activity against opioid receptor in mouse vas deferens at a concentration of 200 nM, expressed as IC50 of nalorphine divided by the compound. The format is functional.
Assay [17] has the same target. Put plainly: Compound was tested for irreversible antagonist activity against opioid receptor in mouse vas deferens expressed as IC50 of morphine divided by the compound (experiment. 2). In kind it is functional, tissue-based. In outline: as §1
Assay [18] has the same target. Put plainly: Compound was tested for irreversible antagonist activity against opioid receptor in mouse vas deferens expressed as IC50 of morphine divided by the compound (experiment 1). The format is functional, tissue-based. Summed up: as §1

Where “and” joins values, the source holds several entries; their conditions need not be identical. Identical values can stand only once.

T1 sequence (P35372 whole entry, looked up): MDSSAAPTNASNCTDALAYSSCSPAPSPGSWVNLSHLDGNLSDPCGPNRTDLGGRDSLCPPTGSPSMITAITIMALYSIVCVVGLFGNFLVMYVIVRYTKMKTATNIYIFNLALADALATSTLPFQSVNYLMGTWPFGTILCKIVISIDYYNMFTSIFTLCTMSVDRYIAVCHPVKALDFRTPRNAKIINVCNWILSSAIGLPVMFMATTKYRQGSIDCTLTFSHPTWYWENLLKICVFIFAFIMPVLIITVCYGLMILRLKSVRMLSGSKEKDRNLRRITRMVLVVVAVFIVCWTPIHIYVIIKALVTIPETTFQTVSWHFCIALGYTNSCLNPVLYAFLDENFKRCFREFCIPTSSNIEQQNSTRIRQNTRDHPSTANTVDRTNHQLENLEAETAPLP
T1 sequence (P41143 whole entry, looked up): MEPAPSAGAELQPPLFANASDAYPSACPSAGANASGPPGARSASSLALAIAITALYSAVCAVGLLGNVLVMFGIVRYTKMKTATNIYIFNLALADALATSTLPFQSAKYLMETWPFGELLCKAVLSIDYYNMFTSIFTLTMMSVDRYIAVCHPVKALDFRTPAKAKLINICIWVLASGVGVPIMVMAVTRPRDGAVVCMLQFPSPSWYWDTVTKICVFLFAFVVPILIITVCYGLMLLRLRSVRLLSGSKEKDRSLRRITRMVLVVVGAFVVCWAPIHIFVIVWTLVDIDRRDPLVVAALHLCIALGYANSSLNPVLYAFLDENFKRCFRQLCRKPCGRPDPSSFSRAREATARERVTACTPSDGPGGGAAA
T1 sequence (P41145 whole entry, looked up): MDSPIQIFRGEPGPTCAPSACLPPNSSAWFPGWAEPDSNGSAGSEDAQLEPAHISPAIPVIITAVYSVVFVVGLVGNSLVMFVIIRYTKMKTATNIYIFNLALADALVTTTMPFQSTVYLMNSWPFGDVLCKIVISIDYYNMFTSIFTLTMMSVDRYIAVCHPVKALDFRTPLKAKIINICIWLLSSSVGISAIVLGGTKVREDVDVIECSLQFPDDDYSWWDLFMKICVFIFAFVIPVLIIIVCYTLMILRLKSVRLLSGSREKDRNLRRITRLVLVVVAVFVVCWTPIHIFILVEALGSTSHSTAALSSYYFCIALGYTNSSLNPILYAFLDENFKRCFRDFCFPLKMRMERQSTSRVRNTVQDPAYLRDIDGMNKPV
Opioid receptors; mu and delta (Mus musculus), sequence (P32300 whole entry, looked up): as the sequence (P32300 whole entry, looked up) above
Opioid receptors; mu and delta (Mus musculus), sequence (P42866 whole entry, looked up): as the sequence (P42866 whole entry, looked up) above

Regarding `CCCCOC(=O)/C=C/C(=O)N[C@@H]1CC[C@@]2(O)C3Cc4ccc(O)c5c4C2(CCN3CC2CC2)[C@H]1O5` (some centres not stated), the IC50 in [1] is on record as 1.65 nM; in assay [2] it was 7 nM. Further, the Ratio in assay [3] is 1.75; in assay [5], 5.05 and 4.42; in [6] it was 10. In addition, the Potency ratio in assay [4] was 66.1.
With `O=C(/C=C/C(=O)OCc1ccccc1)N[C@@H]1CC[C@@]2(O)C3Cc4ccc(O)c5c4C2(CCN3CC2CC2)[C@H]1O5` (some centres not stated), the inhibition in assay [7] was 57%. In [8], this compound yielded an IC20 of 400 nM. The same compound came in with an IC50 in assay [1] of 0.3 nM. Further, the Ratio in assay [3] was 1.39; in [5], 6.33 and 5.85. The Potency ratio in [4] amounted to 1.41.
Turning to `COC(=O)/C=C/C(=O)N[C@@H]1CC[C@@]2(O)[C@H]3Cc4ccc(O)c5c4[C@@]2(CCN3CC2CC2)[C@H]1O5`, the Ratio was 12 in assay [9]; 10.6 in assay [10]; 1.2 in assay [11]; 1.1 in [12]; 6 in assay [13]. For the same compound, the IC50 in assay [1] was found to be 1.03 nM; in assay [2] it was 82 nM. For the same compound, in [4], the Potency ratio was determined as 5.
In turn, `CCCOC(=O)/C=C/C(=O)N[C@@H]1CC[C@@]2(O)C3Cc4ccc(O)c5c4C2(CCN3CC2CC2)[C@H]1O5` (some centres not stated) displayed an IC20 in [8] of 200 nM. Also, the Activity in assay [14] was 56%. The IC50 is 1.56 nM in assay [1] and 21 nM in [2]. The Ratio was 1.52 in assay [3]; 2.46 and 1.69 in assay [5]. In addition, the Potency ratio in assay [4] came to 147.
As to `CCOC(=O)/C=C/C(=O)N[C@@H]1CC[C@@]2(O)C3Cc4ccc(O)c5c4C2(CCN3CC2CC2)[C@H]1O5` (some centres not stated), the Ratio is 1.67 in assay [15]; 2.06 in assay [16]; 1.24 in [3]; 1.75 and 2.22 in [5]; 2.53 in assay [6]. Moreover, the IC50 in [1] worked out at 0.64 nM; in assay [2], 13 nM. In addition, in [4], the Potency ratio came to 16.1.
With `O=C(/C=C/C(=O)OCCc1ccccc1)N[C@@H]1CC[C@@]2(O)C3Cc4ccc(O)c5c4C2(CCN3CC2CC2)[C@H]1O5` (some centres not stated), the Ratio was 24.4 in assay [17]; 64.7 in assay [18]; 3.73 in assay [3]; 4.84 and 2.88 in assay [5]. Besides, the IC50 in assay [1] was 0.015 nM; in assay [2], 70.1 nM. Moreover, the Potency ratio in [4] came to 10.4.

The values are drawn from ChEMBL document CHEMBL1123494, “Irreversible blockage of opioid receptor types by ester homologues of beta-funaltrexamine” (J Med Chem, 1986).
